One data set concerns GLP mRNA. Put plainly: RT-qPCR of GLP mRNA in H1299 cells. The class given is cell-based. As to conditions: 3 μM, 24 h, normalized to DMSO. The procedure, abridged: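 H1299 cells were treated with DMSO or test compound at 3 μM for 24 h. Total RNA was extracted and reverse-transcribed to cDNA. qPCR used gene-specific primers for G9a and GLP, and a GAPDH primer set was included.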
(In general: Quantitative PCR measures a nucleic acid by following its amplification.)

A further data set has as its system PNT2 cells. Kind of data set: Cell viability assay. As to conditions: 5 days, WST-8 (CCK-8). It is filed as cell-based, human. The procedure, abridged: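 PNT2 cells were grown at 37 °C in 5% CO2 and treated with serial dilutions of the test compound. The general protocol gives a treatment span of 5–8 days. Viability was measured by CCK-8 (WST-8) absorbance at 450 nm, with 690 nm as reference. IC50 was calculated by curve fitting.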

A further data set addresses T1, PRMT7 (Homo sapiens, UniProt Q9NVM4).
T1 sequence (Q9NVM4 1-692): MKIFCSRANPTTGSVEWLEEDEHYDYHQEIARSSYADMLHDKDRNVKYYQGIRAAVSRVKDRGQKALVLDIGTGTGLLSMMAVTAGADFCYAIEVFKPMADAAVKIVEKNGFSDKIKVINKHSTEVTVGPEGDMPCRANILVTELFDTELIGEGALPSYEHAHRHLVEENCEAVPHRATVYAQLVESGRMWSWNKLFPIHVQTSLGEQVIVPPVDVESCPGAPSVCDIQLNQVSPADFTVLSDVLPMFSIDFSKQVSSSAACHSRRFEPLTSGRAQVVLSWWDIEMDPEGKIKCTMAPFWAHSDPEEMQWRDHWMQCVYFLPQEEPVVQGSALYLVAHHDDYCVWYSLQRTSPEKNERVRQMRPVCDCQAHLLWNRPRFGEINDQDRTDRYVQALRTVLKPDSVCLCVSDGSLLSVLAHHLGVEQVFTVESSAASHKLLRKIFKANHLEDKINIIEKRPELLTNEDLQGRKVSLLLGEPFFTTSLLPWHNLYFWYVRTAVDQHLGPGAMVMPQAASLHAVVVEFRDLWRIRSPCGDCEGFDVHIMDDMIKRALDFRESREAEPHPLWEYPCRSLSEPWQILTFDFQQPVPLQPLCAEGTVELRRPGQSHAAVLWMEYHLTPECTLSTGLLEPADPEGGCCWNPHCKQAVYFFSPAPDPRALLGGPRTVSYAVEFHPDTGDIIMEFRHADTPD
Put plainly: Western blot of PRMT7 protein level in 22Rv1 cells. The class given is cell-based. As to conditions: indicated concentration, 24 h, WB. The procedure, abridged: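 22Rv1 cells were treated with the test compound at the indicated concentrations for 24 h. Cells were lysed in RIPA containing protease inhibitor cocktail, and protein was resolved by SDS-PAGE and transferred to PVDF. Primary antibody was applied overnight at 4 °C, with β-actin as loading control. Blots are representative of two independent experiments.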
A general note: In western blotting, separated proteins are transferred to a membrane and probed.

Data set [1] addresses T2, G9a (Homo sapiens, UniProt Q96KQ7).
T2 sequence (Q96KQ7 1-1210): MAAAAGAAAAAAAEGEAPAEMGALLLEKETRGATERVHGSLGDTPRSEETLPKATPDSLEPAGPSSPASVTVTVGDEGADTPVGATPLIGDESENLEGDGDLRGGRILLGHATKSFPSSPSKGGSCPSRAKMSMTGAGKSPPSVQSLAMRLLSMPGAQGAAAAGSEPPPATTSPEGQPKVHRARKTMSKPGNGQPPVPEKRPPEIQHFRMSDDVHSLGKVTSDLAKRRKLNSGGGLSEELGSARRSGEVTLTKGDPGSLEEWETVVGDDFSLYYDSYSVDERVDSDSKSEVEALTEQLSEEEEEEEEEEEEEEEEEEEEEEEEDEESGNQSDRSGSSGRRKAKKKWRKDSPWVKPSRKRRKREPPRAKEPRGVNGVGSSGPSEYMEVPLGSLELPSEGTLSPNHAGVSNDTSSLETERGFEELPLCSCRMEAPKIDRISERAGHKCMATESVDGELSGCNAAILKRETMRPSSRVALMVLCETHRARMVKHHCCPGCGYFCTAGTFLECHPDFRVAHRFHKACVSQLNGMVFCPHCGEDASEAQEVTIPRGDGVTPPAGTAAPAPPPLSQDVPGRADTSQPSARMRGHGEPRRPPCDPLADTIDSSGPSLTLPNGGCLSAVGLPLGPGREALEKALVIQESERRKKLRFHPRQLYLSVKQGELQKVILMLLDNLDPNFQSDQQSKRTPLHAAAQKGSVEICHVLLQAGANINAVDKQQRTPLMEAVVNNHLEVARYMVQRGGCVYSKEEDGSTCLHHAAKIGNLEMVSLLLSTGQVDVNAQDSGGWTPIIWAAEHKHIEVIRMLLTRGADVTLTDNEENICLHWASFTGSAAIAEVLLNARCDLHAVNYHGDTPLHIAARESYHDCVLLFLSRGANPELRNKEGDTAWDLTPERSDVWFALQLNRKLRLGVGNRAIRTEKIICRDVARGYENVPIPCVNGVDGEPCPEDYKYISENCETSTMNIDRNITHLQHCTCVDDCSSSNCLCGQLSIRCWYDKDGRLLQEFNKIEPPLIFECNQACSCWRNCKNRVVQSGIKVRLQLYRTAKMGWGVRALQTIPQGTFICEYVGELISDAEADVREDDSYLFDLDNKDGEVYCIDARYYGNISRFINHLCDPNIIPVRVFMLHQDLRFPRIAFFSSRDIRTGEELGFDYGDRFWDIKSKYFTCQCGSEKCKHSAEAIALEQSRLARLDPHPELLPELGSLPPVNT
Kind of data set: Western blot of G9a protein levels in cancer cells. It is filed as cell-based. The procedure, abridged: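 Cells (22Rv1, K562, H1299) were treated for 24 h at the indicated concentrations; 22Rv1 time courses were run at 3 μM. Cells were lysed in RIPA with protease inhibitors, and 10–30 μg of protein was resolved by SDS-PAGE and transferred to PVDF. Blots were probed overnight at 4 °C, with vinculin/β-actin as loading controls. Band intensity was normalised to DMSO, with n = 2 independent experiments (mean ± SD).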

For data set [2], the target named is T2, G9a. Put plainly: G9a radioactive methyltransferase assay. It is filed as biochemical. As to conditions: indicated concentrations, duplicate (Figure 4B). The method, boiled down:
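Enzyme activity was measured with a radioisotope-based MT HotSpot methyltransferase assay run by a contract laboratory. Test compounds were run at the indicated concentrations, in duplicate. Data are mean ± SD of the two duplicate experiments.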

With `COc1cc2c(NC3CCN(CCCC(=O)NCCCCCCCCCCCC(=O)N[C@H](C(=O)N4C[C@H](O)C[C@H]4C(=O)NCc4ccc(-c5scnc5C)cc4)C(C)(C)C)CC3)nc(N3CCC(F)(F)CC3)nc2cc1OCCCN1CCCC1` [Compound 10, (2S,4R)-1-((S)-2-(12-(4-(4-((2-(4,4-difluoropiperidin-1-yl)-6-methoxy-7-(3-(pyrrolidin-1-yl)propoxy)quinazolin-4-yl)amino)piperidin-1-yl)butanamido)dodecanamido)-3,3-dimethylbutanoyl)-4-hydroxy-N-(4-(4-methylthiazol-5-yl)benzyl)pyrrolidine-2-carboxamide], in the data set on GLP mRNA, the “mRNA levels of GLP” value was “did not significantly alter”. The “cell viability of normal prostate cells” value with PNT2 cells is “does not affect the cell viability”. Moreover, the PRMT7 degradation entry at PRMT7 is given as “cannot induce the degradation”. Moreover, on G9a [1] (22Rv1 cells, 1 μM, 24 h, WB (Figure 3A)), the “G9a degradation, in words” value is recorded as “potently induced degradation”. Further, on G9a [1] (22Rv1 cells, 3 μM), the “duration of G9a degradation effect” value is recorded as “up to 48 h”, the “time at which G9a degradation was first observed” value is listed as 4 h and the “time to complete G9a degradation” value is on record as “around 24 h”. At G9a [1] (H1299 cells, 3 μM, 24 h, WB), the “G9a degradation, in words” value is given as “degraded”. For the same molecule, the “G9a degradation, in words” value on G9a [1] (K562 cells, 3 μM, 24 h, WB) was “induced G9a and GLP degradation”. In addition, the DC50 at G9a [1] (read-out: half-maximal degradation concentration (DC50) for G9a, 22Rv1 cells, 24 h, WB) was found to be 274 ± 2 nM. For the same molecule, on G9a [2], the “inhibition of G9a enzymatic activity” value is recorded as “similarly inhibited”.
